Compound activity deposited in PubChem BioAssay by The Scripps Research Institute Molecular Screening Center.
Only some compounds are listed: those with a hit (about 2.9% of all), similar ones and a draw of the others.
OX1R antag-1 = blocks the human orexin 1 receptor; O43613; inhibition, % at 5 µM; CHO/OX1R cells, Fluo-8 calcium fluorescence, orexin A; hit rate 0.43% among 330,000;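 active means inhibition above its plate's threshold, mean inhibition of all tested compounds on the plate plus 3 SD, cut at about 37% in these data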;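 further: 0% = orexin A challenge wells and 100% = SB-334867-A antagonist wells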
Target sequence (O43613 whole entry, looked up): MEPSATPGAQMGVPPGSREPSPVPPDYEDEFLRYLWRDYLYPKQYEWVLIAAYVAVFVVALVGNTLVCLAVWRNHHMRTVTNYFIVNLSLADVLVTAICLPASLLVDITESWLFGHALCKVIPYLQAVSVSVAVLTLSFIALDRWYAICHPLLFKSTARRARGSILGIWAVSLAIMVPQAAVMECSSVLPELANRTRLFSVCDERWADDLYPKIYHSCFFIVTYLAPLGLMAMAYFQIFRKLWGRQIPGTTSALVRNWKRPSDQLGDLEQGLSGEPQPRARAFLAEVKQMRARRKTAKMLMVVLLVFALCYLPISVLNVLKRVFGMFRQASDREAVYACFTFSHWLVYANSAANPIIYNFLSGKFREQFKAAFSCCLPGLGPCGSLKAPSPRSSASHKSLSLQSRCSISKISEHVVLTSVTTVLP
CHO-K1 Ca ag = counter-screen for M1 agonists: effect in parental CHO-K1 cells. Fluo-8 calcium fluorescence; scaled to maximal ATP response, vehicle zero. activation, % at 3 µM. hit rate 0.48% among 360,000. AID 602248; in the data active means activation above about 15%;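 further: untransfected CHO-K1 host cells lacking M1 receptor as counterscreen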
OX1R antag-2 = OX1R (human) antagonism. O43613. OX1R-expressing cells, FRET antagonist read-out. inhibition, % at 6.6 µM. hit rate 1.8% among 330,000; in the data active means inhibition mostly above about 38%, no sharp cut-off; inactive means mostly below about 40%;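 further: 0% = agonist challenge alone and 100% = reference antagonist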
CHO-K1 Ca antag = nonselective inhibitor or artifact in parental CHO-K1 cells. hit rate 0.6% among 360,000. inhibition, % at 3 µM. ATP-induced calcium, Fluo-8 fluorescence;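 active means inhibition above a per-plate cutoff, the plate's mean sample inhibition plus 3 SD, cut at about 24% in these data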;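 further: 0% = DMSO plus EC80 ATP and 100% = DMSO alone without ATP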
CHO parental Ca = counter-screen for OX1R antagonists: effect in parental CHO cells; parental CHO-K1, ATP-induced calcium, Fluo-8 fluorescence; inhibition, % at 5.6 µM; hit rate 0.63% among 330,000;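 active means inhibition above that plate's mean sample inhibition plus 3 SD, cut at about 26% in these data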;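 further: 0% = ATP-challenged DMSO wells and 100% = DMSO wells without ATP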
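Material: parental CHO cells / Compound: single nominal dose of 5.6 µM per compound / Signal: Fluo-8 fluorescence / Replicates: singlicate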
CHO-K1 Ca PAM = counter-screen for M1 PAMs: effect in parental CHO-K1 cells. hit rate 0.02% among 360,000. ATP EC20, Fluo-8 calcium fluorescence; 0% at ATP EC20, 100% at ATP max. activation, % at 3 µM;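 active means activation above the run cutoff, the mean activation of all test compounds plus 3 SD, cut at about 40% in these data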;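 further: peak over basal fluorescence ratio in a 140 s read after ATP addition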
OX1R HTRF conf = confirmation of human orexin 1 receptor antagonists, HTRF format. shares compounds with OX1R antag-2. OX1R-expressing cells, HTRF antagonist assay. inhibition, % at 6.6 µM. hit rate 49% among 1,800; in the data active means inhibition above about 55%;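 further: CHO cells expressing OX1R stimulated with orexin A at about EC80; 0% = agonist challenge alone and 100% = reference antagonist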
CHO-K1 HTRF = counter-screen: parental CHO-K1 HTRF response; shares compounds with OX1R antag-2; parental CHO-K1 cells, HTRF counterscreen; inhibition, % at 6.6 µM; hit rate 48% among 1,800; in the data active means inhibition above about 17%;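 further: 0% = agonist challenge with vehicle and 100% = vehicle alone without agonist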
Starred values were filed as active, the others as inactive.

What do the screens show for `N#CC1=C(N)Oc2c(oc(CO)cc2=O)C1c1cccs1` (stereo not drawn)?
OX1R antag-1: -11; CHO-K1 Ca ag: 0; OX1R antag-2: 77*; CHO-K1 Ca antag: 5; CHO parental Ca: -11; CHO-K1 Ca PAM: 5; OX1R HTRF conf: 18; CHO-K1 HTRF: 22*

How did CC(C(=O)NCCN1C(=O)S/C(=C\c2cccnc2)C1=O)N1C(=O)c2ccccc2C1=O (stereo not drawn) do in these assays?
OX1R antag-1: -34; CHO-K1 Ca ag: 1; OX1R antag-2: 79*; CHO-K1 Ca antag: -4; CHO parental Ca: -14; CHO-K1 Ca PAM: 24; OX1R HTRF conf: 64*; CHO-K1 HTRF: 40*

What do the screens show for `O=[n+]1cc(-c2cc3ccccc3o2)n([O-])c2c1CCCC2`?
OX1R antag-1: -8; CHO-K1 Ca ag: 2; OX1R antag-2: 89*; CHO-K1 Ca antag: -7; CHO parental Ca: -12; CHO-K1 Ca PAM: 10; OX1R HTRF conf: 35; CHO-K1 HTRF: 44*

Results for COc1ccc2[nH]c(CN3CCC(CO)(CCOc4ccccc4)CC3)c(C)c2c1 ?
OX1R antag-1: -20; CHO-K1 Ca ag: 3; OX1R antag-2: 12; CHO-K1 Ca antag: -1; CHO parental Ca: 9; CHO-K1 Ca PAM: 8

What do the screens show for `CC(C)N1CCc2c(sc(NC(=O)CCS(=O)(=O)c3ccccc3)c2C#N)C1`?
OX1R antag-1: -9; CHO-K1 Ca ag: 2; OX1R antag-2: 34; CHO-K1 Ca antag: -6; CHO parental Ca: -10; CHO-K1 Ca PAM: 21

Results for Cc1nc(-c2ccc([N+](=O)[O-])cc2)sc1C(=O)O ?
OX1R antag-1: -10; CHO-K1 Ca ag: -1; OX1R antag-2: 156*; CHO-K1 Ca antag: 1; CHO parental Ca: -8; CHO-K1 Ca PAM: 9; OX1R HTRF conf: 48; CHO-K1 HTRF: 76*

What do the screens show for `CC1(C)C(CSc2nc3ccccc3[nH]2)C1(Cl)Cl` (stereo not drawn)?
OX1R antag-1: -20; CHO-K1 Ca ag: 3; OX1R antag-2: 38; CHO-K1 Ca antag: -5; CHO parental Ca: -9; CHO-K1 Ca PAM: 9

Results for Cn1c(O)c(N=NC(=O)c2ccco2)c2ccccc21 ?
OX1R antag-1: -9; CHO-K1 Ca ag: 1; OX1R antag-2: 166*; CHO-K1 Ca antag: 15; CHO parental Ca: -28; CHO-K1 Ca PAM: -11; OX1R HTRF conf: 83*; CHO-K1 HTRF: 53*

Results for CCN(C(=O)CN1C(=O)c2ccc([N+](=O)[O-])cc2C1=O)C1CCS(=O)(=O)C1 (stereo not drawn) ?
OX1R antag-1: -5; CHO-K1 Ca ag: 0; OX1R antag-2: 90*; CHO-K1 Ca antag: -5; CHO parental Ca: 6; CHO-K1 Ca PAM: 1; OX1R HTRF conf: 64*; CHO-K1 HTRF: 74*

How did OCCCNCc1ccc(N(c2ccccc2)c2ccccc2)cc1 do in these assays?
OX1R antag-1: -24; CHO-K1 Ca ag: 5; OX1R antag-2: 0; CHO-K1 Ca antag: 3; CHO parental Ca: -2; CHO-K1 Ca PAM: -2

Results for CC1(C(=O)Nc2cccc(C#N)c2)CCN1C(=O)C/C=C/c1ccccc1 (stereo not drawn) ?
CHO-K1 Ca ag: 2; CHO-K1 Ca antag: -19; CHO-K1 Ca PAM: 12

What do the screens show for `Brc1cccc(-c2nnc(SCc3nc4ccccc4[nH]3)o2)c1`?
OX1R antag-1: -3; CHO-K1 Ca ag: 2; OX1R antag-2: 80*; CHO-K1 Ca antag: -8; CHO parental Ca: -14; CHO-K1 Ca PAM: 6; OX1R HTRF conf: 28; CHO-K1 HTRF: 0

Results for CC(=O)c1cccc(NC(=O)CN2CCc3cc4c(cc3C2)OCCCO4)c1 ?
OX1R antag-1: -18; CHO-K1 Ca ag: 1; OX1R antag-2: 17; CHO-K1 Ca antag: -1; CHO parental Ca: -15; CHO-K1 Ca PAM: 15

Results for COc1ccc(C(=O)O)cc1NS(=O)(=O)c1cccc2nsnc12 ?
OX1R antag-1: -9; CHO-K1 Ca ag: 0; OX1R antag-2: 116*; CHO-K1 Ca antag: -9; CHO parental Ca: -15; CHO-K1 Ca PAM: 11; OX1R HTRF conf: 42; CHO-K1 HTRF: 30*

How did O=C(c1ccc([N+](=O)[O-])s1)N1CCN(c2ncccn2)CC1 do in these assays?
CHO-K1 Ca ag: 1; CHO-K1 Ca antag: -14; CHO-K1 Ca PAM: 26

Results for C/C(=N/NC(=O)CN1CCN(Cc2ccccc2)CC1)c1ccc([N+](=O)[O-])cc1 ?
OX1R antag-1: -13; CHO-K1 Ca ag: 1; OX1R antag-2: 77*; CHO-K1 Ca antag: -10; CHO parental Ca: -10; CHO-K1 Ca PAM: 15; OX1R HTRF conf: 39; CHO-K1 HTRF: 29*

How did COc1cc(/C=C2/SC(=S)N(CC(=O)O)C2=O)ccc1OC(=O)c1ccco1 do in these assays?
OX1R antag-1: 6; CHO-K1 Ca ag: 0; OX1R antag-2: 24; CHO-K1 Ca antag: -9; CHO parental Ca: -3; CHO-K1 Ca PAM: -14

Results for COC(=O)c1csc(S(=O)(=O)N2CCOCC2)c1OC ?
OX1R antag-1: -2; CHO-K1 Ca ag: 5; OX1R antag-2: -3; CHO-K1 Ca antag: -7; CHO parental Ca: 0; CHO-K1 Ca PAM: 22

Results for O=C(C1CCCN(S(=O)(=O)c2ccccc2[N+](=O)[O-])C1)N1CCCC1 (stereo not drawn) ?
OX1R antag-1: 22; CHO-K1 Ca ag: 1; OX1R antag-2: 122*; CHO-K1 Ca antag: -9; CHO parental Ca: 1; CHO-K1 Ca PAM: 15; OX1R HTRF conf: 27; CHO-K1 HTRF: 4

Results for CC(=O)Nc1nonc1NC(C)=O ?
OX1R antag-1: 1; CHO-K1 Ca ag: 0; OX1R antag-2: 3; CHO-K1 Ca antag: -8; CHO parental Ca: -11; CHO-K1 Ca PAM: 1

How did O=C(Nc1ccc2nn(-c3ccccc3)nc2c1)c1ccco1 do in these assays?
OX1R antag-1: 21; CHO-K1 Ca ag: 1; OX1R antag-2: 95*; CHO-K1 Ca antag: 1; CHO parental Ca: 7; CHO-K1 Ca PAM: 0; OX1R HTRF conf: 71*; CHO-K1 HTRF: 7

How did N#C/C(=N\Nc1ccc(Cl)cc1)C(=N)N1CCCCC1 do in these assays?
OX1R antag-1: -23; CHO-K1 Ca ag: 3; OX1R antag-2: 77*; CHO-K1 Ca antag: -8; CHO parental Ca: 17; CHO-K1 Ca PAM: 7; OX1R HTRF conf: 18; CHO-K1 HTRF: 11

How did Cc1nn(C)cc1/C=N/NC(=O)c1ccc2c(c1)OCO2 do in these assays?
OX1R antag-1: -8; CHO-K1 Ca ag: 0; OX1R antag-2: 83*; CHO-K1 Ca antag: -4; CHO parental Ca: 0; CHO-K1 Ca PAM: 12; OX1R HTRF conf: 10; CHO-K1 HTRF: 9

What do the screens show for `COc1cccc(C(=O)Nc2cccc(-c3nnc(-c4ccco4)o3)c2)c1`?
OX1R antag-1: -25; CHO-K1 Ca ag: 5; OX1R antag-2: 104*; CHO-K1 Ca antag: -12; CHO parental Ca: -22; CHO-K1 Ca PAM: 14; OX1R HTRF conf: 35; CHO-K1 HTRF: 5
